# Screening data deposited in PubChem BioAssay by several laboratories.
# CCR6 antag: CCR6 receptor antagonists, primary screen, cell-based, CHO-K1, luminescence, beta-arrestin, uHTS; C-C chemokine receptor type 6 (Homo sapiens), P51684; CHO-K1 CCR6 PathHunter beta-arrestin, CCL20-stimulated; inhibition, % at 20 µM; 340,000 compounds, 0.49% hits; AID 493098, 2011;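 active means compounds whose inhibition of the agonist-driven luminescence signal at 20 µM reaches about 50%, limit read from the data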;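 further: cells stimulated with CCL20 at 14 nM final; plate controls were DMSO with CCL20 for no effect and DMSO without agonist for full effect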
# Target sequence (P51684 whole entry, looked up): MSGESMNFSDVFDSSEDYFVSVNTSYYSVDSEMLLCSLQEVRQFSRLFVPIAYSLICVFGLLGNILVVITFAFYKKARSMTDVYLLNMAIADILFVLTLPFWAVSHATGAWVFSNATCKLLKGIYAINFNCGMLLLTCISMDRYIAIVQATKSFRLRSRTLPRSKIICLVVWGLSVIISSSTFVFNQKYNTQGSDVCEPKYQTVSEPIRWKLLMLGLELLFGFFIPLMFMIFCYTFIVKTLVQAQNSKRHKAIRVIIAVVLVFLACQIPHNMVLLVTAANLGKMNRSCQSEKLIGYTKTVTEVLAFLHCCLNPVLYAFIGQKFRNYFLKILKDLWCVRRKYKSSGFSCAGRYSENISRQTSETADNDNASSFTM
# APJ antag: antagonists of human apelin receptor APJ, primary screen, CHO-K1 cells, beta-arrestin complementation, luminescence; P35414; inhibition, % at 20 µM; 330,000 compounds, 0.32% hits; AID 2521, 2010;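 active means inhibition above about 40% at 20 µM, limit read from the data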;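 further: cells challenged with 10 nM apelin-13 agonist together with compound; plate controls were apelin-13 plus DMSO wells for no effect and DMSO wells lacking apelin-13 for full effect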
# CXCR6 block: CXCR6 receptor inhibitors, primary screen, cell-based, beta-arrestin, luminescence, CHO-K1 PathHunter, 1536-well; C-X-C chemokine receptor type 6 (Homo sapiens), O00574; inhibition, % at 20 µM; 360,000 compounds, 0.36% hits; AID 602244, 2012; in the data active means inhibition above about 34%, passing the limit was not always enough;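 further: antagonist mode with CXCL16 agonist at 10 nM final; 0% = 10 nM CXCL16 with DMSO and 100% = unstimulated wells without agonist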
# Target sequence (O00574 whole entry, looked up): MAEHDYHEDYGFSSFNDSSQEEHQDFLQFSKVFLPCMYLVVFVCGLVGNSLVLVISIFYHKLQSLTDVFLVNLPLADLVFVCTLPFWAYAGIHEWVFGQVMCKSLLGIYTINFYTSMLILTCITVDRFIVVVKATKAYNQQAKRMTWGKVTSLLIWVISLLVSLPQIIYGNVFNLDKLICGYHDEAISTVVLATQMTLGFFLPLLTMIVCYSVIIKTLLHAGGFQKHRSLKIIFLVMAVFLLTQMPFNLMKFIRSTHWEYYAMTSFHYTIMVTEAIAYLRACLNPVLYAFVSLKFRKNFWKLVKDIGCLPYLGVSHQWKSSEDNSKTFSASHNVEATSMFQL
# GAA850 FXN act: FXN promoter activators, primary screen, cell-based, luciferase luminescence, HEK293 lucGAA850. HEK293 lucGAA850 FXN promoter luciferase reporter, 24 h; percent of 10 µM SAHA response. 360,000 compounds, 0.56% hits. activation, % at 6 µM. AID 540364, 2011;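 active means activation above the average of all compounds screened plus 3 SD, cutoff fixed separately per campaign, cut at about 7.5% in these data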;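 further: 0% = DMSO wells and 100% = 10 µM SAHA wells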
# EBI2 antag: EBI2 receptor antagonists, beta-arrestin recruitment, primary screen, cell-based, luminescence, 7a,25-OHC stimulation, uHTS | AID 651636, 2012 | 7a,25-OHC stimulated | inhibition, % at 5 µM | G-protein coupled receptor 183 (Homo sapiens), P32249 | 360,000 compounds, 0.81% hits; in the data active means inhibition above about 38%;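 further: enzyme fragment complementation signal reports receptor beta-arrestin coupling in cells; 0% = agonist plus DMSO wells and 100% = wells without agonist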
# APJ ag: agonists of human apelin receptor APJ, primary screen, CHO-K1 cells, PathHunter beta-arrestin, luminescence; 0% DMSO wells, 100% apelin; 330,000 compounds, 0.11% hits; P35414; activation, % at 20 µM;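 active means activation more than six SD over the plate average, tested at 20 µM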;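 further: 0% = DMSO alone and 100% = apelin-13 at 10 nM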
#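 Test system: CHO-K1 APJ beta-arrestin complementation cell line | Compound: Single test compound dose, 20 µM final, 1% DMSO | Incubation: Compound 90 min 25 °C, reagent 1 h | Measured by: beta-gal luminescence | Read-out basis: APJ–arrestin association signal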
# EBI2 conf: EBI2 antagonist hit retest, beta-arrestin, confirmation, cell-based, single concentration, luminescence, 7a,25-OHC stimulation | 2,400 compounds, 29% hits | shares compounds with EBI2 antag | inhibition, % at 5 µM | AID 651997, 2013 | 7a,25-OHC antagonism;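 active means inhibition of at least 50%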
# EBI2 agonist: EBI2 agonist activity of antagonist hits, confirmation, counter-screen for EBI2 antagonist project, cell-based, single concentration, agonist mode, luminescence; activation, % at 5 µM; 2,400 tested, under 10 active; shares compounds with EBI2 antag; EBI2-expressing cells, 60 min; 0% vehicle, 100% 7α,25-dihydroxycholesterol control;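 active means activation of at least 50%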
# bGal counter: E. coli beta-galactosidase enzyme inhibition, confirmation, counter-screen for EBI2 antagonist project, biochemical, luminescence, single concentration; shares compounds with EBI2 antag; purified beta-galactosidase, luminescent Galacton Star, 15 min; inhibition, % at 5 µM; 2,400 compounds, 1% hits; AID 652176, 2013;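 active means replicate-average signal at least 3 plate SD below neutral wells, shown as high inhibition, flagging enzyme-inhibiting false positives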;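 further: 0% = DMSO wells with enzyme and 100% = wells lacking enzyme; higher means stronger loss of beta-gal luminescence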
# An asterisk follows results filed as active; / = not tested or not shown. An excerpt weighted towards active compounds, which were near 2% of everything screened.
SMILES,CCR6 antag,APJ antag,CXCR6 block,GAA850 FXN act,EBI2 antag,APJ ag,EBI2 conf,EBI2 agonist,bGal counter
CC(=O)Nc1ccc(S(=O)(=O)N(C)c2ccccc2)cc1,14.6,5.0,-5.3,-0.4,-6.2,-4.9,/,/,/
COc1ccc(Nc2nc(-c3sc(C)nc3C)cs2)cc1,-3.8,-19.5,-4.4,-2.6,53.3*,-5.1,53.5*,-0.7,5.2
Cc1cc(S(=O)(=O)N(Cc2ccc(C(C)(C)C)cc2)Cc2cccs2)ccc1-n1cnnn1,6.5,1.6,8.0,4.2,48.4*,-3.8,22.0,1.5,4.5
CC(C)C(NS(=O)(=O)c1ccccc1)C(=O)OCC(=O)NNC(=O)c1ccccc1 (centres undefined),-1.8,-39.8,-8.6,0.7,53.5*,-8.3,41.9,-0.2,1.9
O=C(Nc1cccc(C(F)(F)F)c1)c1csc([C@H]2C[C@H](O)[C@@H](CO)O2)n1,/,/,-1.0,0.0,3.9,/,/,/,/
COc1ccccc1C(CNC(=O)C(CCSC)NS(=O)(=O)c1ccccc1F)N1CCCC1 (centres undefined),4.9,12.7,1.0,2.5,-2.8,-5.5,/,/,/
Oc1ccc(-c2cnc3c(Nc4cccc(OC(F)(F)C(F)F)c4)nccn23)cc1,/,/,-6.4,-0.2,73.2*,/,32.2,0.1,1.8
c1ccc(-c2nnc3nc(N4CCCCC4)nc(N4CCCCC4)n23)cc1,22.2,/,6.5,1.7,2.0,/,/,/,/
COc1ccc(CN(C)C(=O)Cc2c[nH]c3ccccc23)cc1,11.2,1.8,-3.6,1.9,52.4*,-1.2,31.2,-0.3,-8.8
O=C(NCCCCc1ccccc1)c1cccc(NC(=O)C2CC2)c1,-9.6,/,1.9,-0.2,-8.1,/,/,/,/
C[C@H](NC(=O)c1ccc(C(C)(C)C)cc1)C(=O)N1CCN(C/C=C/c2ccccc2)CC1,21.3,-6.7,7.8,0.1,72.1*,-2.7,53.8*,-0.3,-13.5
CC(C)C(C)NC(=O)CN1C(=O)NC2(CCc3ccccc32)C1=O (centres undefined),-0.6,2.8,1.2,-1.0,-8.8,3.3,/,/,/
CCc1nc2c(OCc3ccccc3)cccn2c1N(Cc1ccccc1)C(C)=O,/,/,-2.4,-2.6,-3.3,/,/,/,/
COC(=O)[C@@]1(Cc2ccc(OC)cc2)[C@H]2c3cc(C(=O)N4CCCC4)n(CCc4ccc(OC)c(Br)c4)c3C[C@H]2CN1C(=O)c1ccccc1,/,/,14.9,/,44.2*,/,4.7,-0.8,-13.2
COc1ccc(Br)cc1CN(C)CC(O)COc1ccc(Br)cc1 (centres undefined),10.5,12.2,-7.2,-2.5,90.7*,-0.6,58.8*,-1.0,-12.2
CSC1=C(C#N)C(c2ccccc2Cl)C(C(C)=O)=C(C)N1 (centres undefined),-3.3,9.7,7.5,-0.2,65.3*,-0.7,47.6,3.1,10.2
COc1ccc(OCC(=O)N(C)Cc2ccccc2)cc1,11.7,-2.1,5.2,0.4,63.0*,-2.7,56.2*,0.1,-7.3
CCCCCCCCCCC[N+](C)(C)CC/C=C1/c2ccccc2Sc2ccc(Cl)cc21,10.7,2.6,4.1,1.4,-2.7,1.1,/,/,/
COCCN1C(=O)c2ccccc2C1c1nnnn1Cc1ccccc1 (centres undefined),/,/,3.0,/,-3.8,/,/,/,/
COc1ccc(CC(=O)N2CCN(c3ccccn3)CC2)cc1,0.9,-11.1,10.5,2.7,0.7,-1.7,/,/,/
COc1ccc(OCC(O)CNc2ccc(Br)cc2)cc1 (centres undefined),-2.6,-0.1,-1.2,-2.0,75.5*,0.4,51.8*,-0.5,-9.2
COc1ccc(-c2[nH]ncc2CN2CCCC(C(=O)c3cccc(OC)c3)C2)cc1 (centres undefined),3.5,-37.4,1.8,3.2,-3.8,0.3,/,/,/
O=C(Nc1cccc(Cl)c1)N1CCN(C/C=C/c2ccccc2)CC1,12.1,-6.6,-8.1,-0.7,54.7*,0.3,41.2,0.0,-6.3
Cc1ccc(C2CCN(C(=O)Nc3ccc(F)cc3)C2)cc1 (centres undefined),6.8,-4.5,9.2,4.8,71.1*,-2.4,53.8*,1.6,-2.5
COc1ccc(C(=O)N2CCN(C(=O)c3ccc(-c4ccccc4)cc3)CC2)cc1OC,15.5,5.9,2.0,2.9,80.7*,0.6,49.2,0.2,11.2
SMILES,CCR6 antag,APJ antag,CXCR6 block,GAA850 FXN act,EBI2 antag,APJ ag,EBI2 conf,EBI2 agonist,bGal counter
Cc1c(CN(C)C)c2c(n1Cc1ccccc1)C(=O)c1ccc(Br)cc1-2,-17.6,8.1,9.5,-4.3,10.2,-4.8,/,/,/
Cc1ccc(OCC(=O)Nc2ccc(N(C)C)cc2)cc1,11.9,-26.4,-3.4,0.1,0.7,-2.0,/,/,/
Cc1cc2nc(-c3ccco3)c(Cc3ccccc3C(F)(F)F)n2c(C)c1Br,/,/,7.1,/,9.3,/,/,/,/
CN(C)c1ccc(/C=N/NC(=S)NCc2ccccc2)cc1,11.0,3.8,0.2,1.7,48.9*,7.8,28.1,0.6,4.2
COc1ccccc1C(NC(=O)C1CCN(CCOc2ccc3ccccc3c2)CC1)c1ccccn1 (centres undefined),/,/,15.9,1.1,44.6*,/,18.1,-0.2,7.8
COc1ccccc1Cc1c(-c2ccc(C#N)cc2)nc2c3ccccc3ccn12,/,/,1.7,/,43.0*,/,19.3,-0.5,6.9
O=C(c1ccc(Br)s1)N1CCN(C/C=C/c2ccccc2)CC1,-1.6,-21.8,4.9,1.0,42.8*,-0.6,15.7,-1.1,-5.3
COc1ccc(-c2c(C#N)c(N)nc3c2CCC3)cc1,-11.6,1.3,5.7,1.7,5.4,-0.2,/,/,/
COc1ccc(C(=O)CC(=O)C(=O)Nc2cccc(F)c2)cc1,18.8,4.6,13.4,1.1,6.5,-0.6,/,/,/
